In the EternaBench riboswitch data:

Test system: MS2 coat protein
Assay: apparent Kd, MS2 coat protein; higher = weaker binding; RNA-MaP array; FMN 200 µM where present
Method in brief: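 Each design was made on Illumina sequencing-chip clusters by stalled E. coli RNA polymerase and titrated with SNAP-549-labelled MS2 coat protein from 0.7 or 1.5 nM, doubling to 3 µM, in the absence and then the presence of constant ligand. The buffer was 100 mM Tris-HCl pH 7.5, 80 mM KCl, 4 mM MgCl2, BSA, DTT, yeast tRNA and Tween-20. The apparent Kd is the median of filtered per-cluster fits of binding curves, with green signal normalised to red-channel RNA signal and control-cluster median Fmax.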

[1] = designed as: OFF switch for flavin mononucleotide, no ligand
[2] = ligand present: flavin mononucleotide, designed as: OFF switch for flavin mononucleotide
[3] = designed as: ON switch for flavin mononucleotide, no ligand
[4] = ligand present: flavin mononucleotide, designed as: ON switch for flavin mononucleotide

Sequence	apparent Kd [1] [nM]	apparent Kd [2] [nM]	apparent Kd [3] [nM]	apparent Kd [4] [nM]
AAAAACUAAGGAUAUACAUGAGGAUCACCCAUGUAAAAAAUGCAUGGGAAAACCUCAUGUAGAAGGUAGAAAAA	20.6	17.2		
GUUGUAAUGUCAGGAUAUAUAAUAAGUCAUACAGUAGAAGGGAUAAUUAUACUCAUGUACAUGAGGAUCACCCAUGUUAAAUAG			63.6	37.9
UUUAUUAGUUAGAAGGCUUGAUGAAUUACAAUGGACAUGAGGAUCACCCAUGUGUAUUCAUGUCAAGAGGAUAUAGUCAUAUAU			39.1	17.7
CUUAUGUGAGGAUAUGUACAGAAAAAACUGGGUGUAACUGUACAGAAGGCACAUGAGGAUCACCCAUGUGCAUU	59.9	57.1		
AGCUGUGGCCGAGGAUAUCUAAACCUUCAAACCGAAAUAUAAUCGGACAUGAGGAUCACCCAUGUAGAGAAGGCGGUCUCAGCA	13.3	28.8		
GUGCGUGGCUAGGAUAUUGUGGAGUUUUGUCAGCGAGAAGGAGCCACAUGAGGAUCACCCAUGUGGUGUUGCUC		67.5		
GAGUCUCUAUUAGAACCGAUACGAACAUGAGGAUCACCCAUGUAGGAUAUGCUAAAAGUUGUGUUGCAGAAGGACAUUUAAUGC	11.2	10.9		
AAUCCACAUGAGGAUCACCCAUGUGAGGAUAUCGUGCAGAAAAAAAAAAAAAACUGCACGAGAAGGCACAUGGA	160	69.1		
UAGUAUCUGCAGGAUAUCAGUGGAAAACACGUAUGAGAAGGGCAGACAUGAGGAUCACCCAUGUAUAGGGUCCG	81.4	206		
GCAGGCUUCGAGAAGGACAUGAGGAUCACCCAUGUGCGUGUGAAGCAGCCGUGAGGCUGCAUCAUGUAGGAUAUCGGAGUCUGU	77.8	650		
AGCAUGGUAGGAUAUACGGAACAUUAGGGUUUGUUAUGUGGACAUGAGGAUCACCCAUGUAGAAGGGCCGUGCA	35.6	67.5		
UUUCCGCGAGGAUAUACGGGCUGUGCUUUUCAUUUCUUACAACAUGAGGAUCACCCAUGUAGAAGGUGCUUCUU	208	196		
UUAGAGGAUUAAGGAUAUGCAGAGAGAUUAUGCGCGUCGCGCACAUGAGGAUCACCCAUGUAAGAGCAGAAGGUAACUAUGAUC	22.8	16.4		
GCGGUCAACGUAGGAUAUCUUCAGCCGCAGCGCAUUGCUGUACAUGAGGAUCACCCAUGUCCUGGAGAGAAGGACGGACUGCAA			145	23.2
CAGGAUAGAGGAUAUACAUAGAUACAGAUUCAUGUAAUCCUACAUGAGGAUCACCCAUGUAGAAGGCUAUCCUG	14.9	64.9		
UUAGGACAUGAGGAUCACCCAUGUGAGGAUAUGCUGCAGGGAGGUCCCAGCAAUAUUCGUAGAAGGCAUAAGGG	221	177		
GCAGAAGUAGUGAGGAUAUGCUCUACCUCGGUAGAGCAGAAGGCACAUGAGGAUCACCCAUGUGAUUCUUCUGC	26.9	158		
GUGUAUCGCCUCGAGGAUAUCCUGUCAUGCACAUGAGGAUCACCCAUGUAAGAGCGAGUUUUUUGGGAGAAGGCGAGUUCUCGGU			90.3	30.4
GUAGCUAUCGGAGGAUAUUCAUACCGGAAACGGACAUGAGGAUCACCCAUGUGGCGAAAGCCUUGGGAGAAGGUCGAUAGCUAC			308	10.5
CUAGCUAUCGGAGGAUAUUCAUACCGGAAACGGACAUGAGGAUCACCCAUGUGCGGAAACGCUUGGGAGAAGGCCGAUAGCUAG			210	18.9
GUAGCAUACCGAGGAUAUUCUAACCGGAAACGGACAUGAGGAUCACCCAUGUGGCGAAAGCCUAGGGAGAAGGCGGAAUGCUAC			10.5	11.6
UAAAAGCUAGGAUAUACAUGAGGAUCACCCAUGUACCGGCUUGGCCCUGGUCCUAAAUGUAGAAGGAGCACGCC	15.2	23.9		
UUGGUGUACGUAGGAUAUGUAGGAUAUUCCUACAUGAGGAUCACCCAUGUUUACAUGGAAGAAGGACAGAAGGACGUGCACCAU			1280	15.2
CCCGACUAGAAGUCGGUACGGAGGAGAAGGCGCCUCCUGGGUCCACAUGAGGAUCACCCAUGUGGCGAGGAUAUCCUCAGUUUU	14.2	74		
UGUCUGAUCUAAUAACAUGAGGAUCACCCAUGUGUUCACAACUAGGAUAUCGAUUGUUAAGACGUCGAGAAGGAGUAUACAUUA	39	53.5		
UGAAAUCAUGUAGGAUAUGCAUGGCGAAGCUACGCAGAAGGACAUGAGGAUCACCCAUGUUAUAGCUACUCAGUUCGGUGGCAA	38.5	195		
GGAGCACACAUUAACAUGAGGAUCACCCAUGUCACAAGACAUGAGGAUAUGGAUCCGAAAAGGAUCCAGAAGGCAUGGUGCUCC			657	28
CGCCAAUUGGCACAGGAUAUGAGCAUGCUCACAUGAGGAUCACCCAUGUGAUUACCAACGCAAAAUCAGAAGGGUGCCCUCGUCA			147	97.1

Sequence	apparent Kd [1] [nM]	apparent Kd [2] [nM]	apparent Kd [3] [nM]	apparent Kd [4] [nM]
UUAAGGGACUGAGGAUAUACAUGAAUUAUGUUUGUAGAAGGCAGAUUGUUAGUUUAUUCACUAUACAUGAGGAUCACCCAUGUU	25.1	20.6		
UGUCUAUUUGAAGGAUAUCUAAGCAUAAACCAGAGAGAAGGUCAAUUAUACAUGAGGAUCACCCAUGUUGAGAUUAAUGGGUUA	27.1	40.3		
GGACAUGUCGUCUACAUGAGGAUCACCCAUGUCGAUAGACAUGAGGAUAUCGAUAAGAAUUGUAUCGAGAAGGCAUGCAGGUCC			19.8	21.6
AAUUAUUAUUGAGGAUAUCGUAGUGAAACACUACGAGAAGGCGGUAUAAACAUGAGGAUCACCCAUGUGAGCCUGAUGCUUAUG	28.9	58.9		
GACUACGAGGGAGGAUAUCCUCAUUAAUUUGGUGGAGAAGGCCCUCUACAUGAGGAUCACCCAUGUAUCGCUAUAGUCAGACAU			9.92	6.95
UUGGACAUCGUAGGAUAUGUAGGAUAUUCCUACAUGAGGAUCACCCAUGUUGACAUGGAAGAAGGACAGAAGGACGAUGUCCAU			207	4.12
AAACAUGUCCGAGGAUAUCUGGAAACAUUUUCAAGAGAAGGCGGACAUGAGGAUCACCCAUGUCUCUCCUCAUCAACUACAAUU	8.31	58.1		
UGGUACAUCGGAGGAUAUCAUGUAGAUACAUGAGGAUCACCCAUGUCGAUGGAGACAUCGGAGAUUGAGAAGGCCGAUGUACCU			612	31.7
CGAAGUACGUAAGGAUAUACCGUGAGGACAACGGUAGAAGGUACAACAACAUGAGGAUCACCCAUGUGGACCUCUCGGCGUUGU	394	617		
AUUGACUGAGGAUAUUGUACUGCUGACAUGAGGAUCACCCAUGUAUGCUAACUCGGCCGUCGAGAAGGCAGUAAUG	39	27.3		
UUCACGUUAGUAGGAUAUCCGACAUGAGGAUCACCCAUGUCAACAUGGCUCUAGGGAAGUUGUUAGGAGAAGGGCUUUUAAAUA			11.9	10.3
AAAAACCGAGGAUAUACAUGAGGAUCACCCAUGUCAAAAAAAAAAAAAAAAAAAAAAGGUAGAAGGCGGAAAAA	64.3	57.9		
UCUCGACAUGAGGAUCACCCAUGUCAGGAUAUUGUAUUGGAGGUGUUUAACCUUAUGGCAAGAAGGGAUGUGUG	24	27.1		
UUACUAUUGGAGAAGGGUCGAUCAUAUAGAAUGACAGGAUAUCCAACAUGAGGAUCACCCAUGUGUCACCCAUAUGAGGAUCAC	34.3	52.4		
ACAUAGCGAGGAUAUACAUGAGGAUCACCCAUGUGGUGGCGGUUACGGUAGGACUAGUGUAGAAGGUGCCAUGG	418	424		
ACAUUGUGAGGAUAUCCGAAGAAGGUCCGGAAGGUUCGGGUGGAGAAGGCACAUGAGGAUCACCCAUGUGUGGG	51.8	137		
UCCUUACAUGAGGAUCACCCAUGUCAGGAUAUCUCCACACUGCGCUUGCGCAGUGUAUAGAGAAGGGACGGGCU	34.2	26.2		
UCAUGGUAGCAGGAUAUGCUUGUAAUUUUUUUUGCAGAAGGGCUUACAUGAGGAUCACCCAUGUGUUAGGUCUA	32.8	46.7		
AGUGUCAUCGAGAAGGCCUCAACAUGAGGAUCACCCAUGUUGUUACAUGGGAGGAUAUCGAUGAUACAGCUACGUUUCGUAGCA			1010	137
GGGUGAGCUCAAGGAUAUCCAAAUCGGUUACAUGAGGAUCACCCAUGUCCGGGCGAAUAAAGGCCGGAGAAGGUGAGGGCCCUC			67.5	180
UACAUCAAUGAAGGAUAUCGAUAUCCAACAUGAGGAUCACCCAUGUUGAGGAUCACCCAUGUAAAUGAGAAGGUUAACAUAACU			94.9	83.3
GUCAGCUCGUGAGGAUAUACAACACUGCUUCGGCAGUGUAUUAAGAUCACAUGAGGAUCACCCAUGUAGAAGGCAUGAGCUGAU	14.9	297		
GUGUACAGAGGAUAUGCACGAGUAGUUACGAAAGUAACUGCACAUGAGGAUCACCCAUGUAGAAGGCUGUACAC	17.9	16.7		
UCGAGGUCAGGAUAUACAUGAGGAUCACCCAUGUUGAGAGAAGGUAGGAAAAGAGUAGGUAGAAGGGACGAGAG	33.7	33.8		
GAUCGUAUCCUAGGAUAUUCAUAAAACAUGAGGAUCACCCAUGUUAACUUGGGAGAAGGAGGAUACGAUCAACAGCGAAAGCUG			7.35	5.09
CCCGAGUUAGGAUAUCGGACUGGCCCGCACAGGCUAGCAAUUGAGAAGGAACAUGAGGAUCACCCAUGUGAGUA	24.2	61.6		
CCAUAAAAGAUCCAAUUUUACAACAUGAGGAUCACCCAUGUGCAGGAUAUCGUGAAAGUAAAAUACGAGAAGGGCAAGAACUGC	265	246		
